The data set relates to MS2 coat protein. As to the kind of experiment: apparent Kd, MS2 coat protein; higher = weaker binding; RNA-MaP array; FMN 200 µM where present. In outline:
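SNAP-549-labelled MS2 coat protein, doubled from 0.7 or 1.5 nM to 3 µM, was titrated over designs transcribed by stalled E. coli RNA polymerase on Illumina sequencing-chip clusters. Titrations were run without and then with constant ligand in 100 mM Tris-HCl pH 7.5, 80 mM KCl, 4 mM MgCl2, BSA, DTT, yeast tRNA and Tween-20. The apparent Kd is the median of filtered per-cluster fits to green signal normalised to red-channel RNA signal and control-cluster median Fmax.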

Where [1] appears, read: designed as: OFF switch for flavin mononucleotide, no ligand.
The mark [2] stands for this setting: ligand present: flavin mononucleotide, designed as: OFF switch for flavin mononucleotide.
Setting [3] is: designed as: ON switch for flavin mononucleotide, no ligand.
The mark [4] stands for this setting: ligand present: flavin mononucleotide, designed as: ON switch for flavin mononucleotide.

48 sequences from the EternaBench riboswitch data can be followed below.

As a reminder, the apparent Kd is a dissociation constant that holds for the conditions of the assay. “GUUUGAUGAGGAUAUCGAGGUUAGUACAUGAGGAUCACCCAUGUUAUCCAGGUGUCGGUUCGAGAAGGUAUUGGAC”: the “apparent Kd” value under setting [1] is 18.4 nM and the “apparent Kd” value under setting [2] amounted to 38.1 nM.
On the same counts, the results for “AUGCUAUACGAAGGAUAUGGUUACAUGAGGAUCACCCAUGUUAUGAUUGGUUACUUGUUUAGUUUCCAGAAGGUCGUAUAGCUA” are 58.1 nM and 232 nM.
On to “UCCCGAAGGCGGGCCGACCAUACAUGAGGAUCACCCAUGUCGAGAAGGUGCUCACGGGUGGGUGGCAAGGAUAUCGGGUCGGAU”, for which the “apparent Kd” value is, setting by setting: under setting [3], 93.8 nM; under setting [4], 42.3 nM.
For the sequence “CCGCUGUGAGGAUAUUAGUAGUAGUCAGAAUAGACUAUUACUGAGAAGGCACAUGAGGAUCACCCAUGUGGCGG”, the “apparent Kd” value came to 22.4 nM under setting [1] and 31.7 nM under setting [2].
The corresponding values for “CCAAUGUAAGGAUAUGACAAUGGUAUCUUCGGAUACCAUUGUCAGAAGGUACAUGAGGAUCACCCAUGUACAAA” are 14.3 nM and 16.6 nM.
Consider “GCGUCACAAUUAGAACCGAUACGAACAUGAGGAUCACCCAUGUAGGAUAUGCUAGAAGUUGAGUUGCAGAAGGACAUUUAUCGC”, for which the “apparent Kd” value under setting [1] worked out at 11.1 nM and the “apparent Kd” value under setting [2] stood at 10.6 nM.
On the same counts, the results for “AGCGUGGAGACAGGAUAUGAGAAUAGAUAGAAAUCAGAAGGGUCACAUGAGGAUCACCCAUGUAAAGUCUUGAGGAUGAGUGAU” are 86.5 nM and 208 nM.
Turning to “AUGCUCAGAGGAUAUACAUGAGGAUCACCCAUGUGUUACCGAGGAGUACGGUCGUCACGUAGAAGGCUGGGUAA”, the “apparent Kd” value is 17.9 nM under setting [1] and 58.8 nM under setting [2].
On the same counts, the results for “UGAGUCUGCUGAGGAUAUUGCUCGUGCGUACAUGAGGAUCACCCAUGUGUCUUGAUCCUCUUCUGCAAGAAGGCAGCUCUCUCU” are 775 nM and 444 nM.
Turning to “GGCUAACGGGCUAACAUGAGGAUCACCCAUGUGGACUCAUGGUAGGAUAUGCUGUACAAAGUACAGCAGAAGGGCCGGUGAGCC”, the “apparent Kd” value is, setting by setting: under setting [3], 128 nM; under setting [4], 978 nM.
As for “GGGACUCAAAGAGUACCAAUACGAACAUGAGGAUCACCCAUGUAGGAUAUGCUACUCAAAGAGUAGCAGAAGGACAUGUGCCUA”, the “apparent Kd” value under setting [1] is 15.3 nM and the “apparent Kd” value under setting [2] was 82.2 nM.
As to “UUCAAAUCGUAGAAGGGUGACAUGAGGAUCACCCAUGUGCAGCAGCCGUGAACGGCCAUGCUGCCACAGGAUAUACGAUGGAGU”, the “apparent Kd” value came out at 93.2 nM under setting [3] and 96.5 nM under setting [4].
As for “AAACUGCAGAAGAUAAUAAUGAAUACAUGAGGAUCACCCAUGUAGGAUAUCGUCAGGAAUACUGACGAGAAGGACAUACUGCAG”, the “apparent Kd” value amounted to 14.3 nM under setting [1] and 15.6 nM under setting [2].
The corresponding values for “AUUUUAAAGGGAGGAUAUACAUGAGGAUCACCCAUGUAAACGUGAGGAUCACCCAUGUAAACAAUGUAGAAGGCCUAAAUCUAU” are 86.1 nM and 73.6 nM.
As to “AUAAUUAUAUAUUUGGCAAGAAUCAGAAGGCGUUACAUGAGGAUCACCCAUGUUUUGUAUAGUAACGAGGAUAUGAUAUGGAAA”, the “apparent Kd” value by setting is: under setting [1], 16.3 nM; under setting [2], 12.7 nM.
As to “GGGUACAUCGGAGGAUAUGAUGUAAAUACAUGAGGAUCACCCAUGUCGAUGGAGACAUCGGAGAUUGAGAAGGCCGAUGUACCG”, the “apparent Kd” value is, setting by setting: under setting [3], 88.2 nM; under setting [4], 32.2 nM.
With “GCACGACAUGUAGGAUAUCGAGCGCCGAGCGCUCGAGAAGGACAUGAGGAUCACCCAUGUAUUCCGAGUGAGUCAGGUCGUGCA”, the “apparent Kd” value under setting [1] stood at 17.5 nM and the “apparent Kd” value under setting [2] is 23.4 nM.
On the same counts, the results for “UUAUUAUGUGUAGGAUAUGCAUAUUCUUAUUAUGCAGAAGGACAUGAGGAUCACCCAUGUAUAUUAUUAUUAUAUAUUAUAUAU” are 14.6 nM and 13.1 nM.
On to “CCGAGGCAAAUAAAACAUGAGGAUCACCCAUGUGAGUCUCAUGAGGAUAUGCAGGUCAAAGACUUGCAGAAGGCAUGGCUUCGG”, for which the “apparent Kd” value is, setting by setting: under setting [3], 1190 nM; under setting [4], 146 nM.
For the sequence “UCGCUGCGAGGAUAUACAUGAGGAUCACCCAUGUACGGGUCCGGGUUUUCGUCCAUUAGUAGAAGGCGCAGUGA”, the “apparent Kd” value stood at 156 nM under setting [1] and 60.6 nM under setting [2].
The corresponding values for “GGUCCAUCUGUUAGGAUAUGCUUUGGGCUUCCGCAGUAGAAGGAACAUGAGGAUCACCCAUGUCCGAUGCCGUA” are 20.4 nM and 25.4 nM.
Consider “ACGUUUAAUACAGGAUAUGUUCUUAUACUAUACAUUGCUUAUUACUUAAUUACAGAAGGGUAUAACAUGAGGAUCACCCAUGUA”, for which the “apparent Kd” value reads like this: under setting [3], 108 nM; under setting [4], 63.2 nM.
Turning to “CUGGUGUGAGGAUAUCUACGCCAUGUCUUUGACAUGGCGCAAGAGAAGGCACAUGAGGAUCACCCAUGUACUUC”, the “apparent Kd” value is, setting by setting: under setting [1], 21.7 nM; under setting [2], 74.4 nM.
The corresponding values for “GAGUGCUGAGGAUAUACAUGAGGAUCACCCAUGUGCUUCAACUAGGAGACUAGUAUUGGUAGAAGGCAGUACUC” are 16.5 nM and 104 nM.
Turning to “UGGUGCGAGCUAUCGCAUGACUGGGAGGAUAUGACAUGAGGAUCACCCAUGUGGGAUCUAAAUUGUCAGAAGGCUCGAUCUGGG”, the “apparent Kd” value runs as follows: under setting [1], 346 nM; under setting [2], 102 nM.
On the same counts, the results for “AUUAUAUAGUAAGGAUAUAGAUUAUUAUUUUAACAUGAGGAUCACCCAUGUAGCCUUAUGUAUAACUAGAAGGUACAUUUAUUA” are 47.8 nM and 50.5 nM.
Take “CUAUGUUAGCAGGAUAUGCCAUUAUUCCUUUACGCAGAAGGGCUUACAUGAGGAUCACCCAUGUUACAUUUCAU”: the “apparent Kd” value was 14.1 nM under setting [1] and 29.8 nM under setting [2].
The corresponding values for “GUGUAGAUAGGAUAUGCUGGAAUCUAGCGAAGCUAGGUUCUACAUGAGGAUCACCCAUGUAGAAGGGUCUACAC” are 33.4 nM and 22.6 nM.
The corresponding values for “CCUCUGUAAGGAUAUACGGAGACCACUGGAAUCAGUGGAAAGUAGAAGGUACAUGAGGAUCACCCAUGUGAGAA” are 86.6 nM and 151 nM.
On the same counts, the results for “GCGUGGUGUCUAGGAUAUGCCGUGCAACGAGGAGCAGAAGGAGACAUGAGGAUCACCCAUGUAAGCUUAGCCGCUCACAGAGGG” are 26.8 nM and 73.7 nM.
As for “UUGCCUCAGAACAUGAGGAUCACCCAUGUGCUGCGGGCAACGUAGGAUAUGAUGGUAUUAUACCGUCAGAAGGAUGAUGGUACU”, the “apparent Kd” value came to 5.59 nM under setting [3] and 5.2 nM under setting [4].
As for “GGAAAUCAUGUAGGAUAUGCAUGGCGAAGCUACGCAGAAGGACAUGAGGAUCACCCAUGUUAUAGCGUCCGAGAAAGGAUGCGA”, the “apparent Kd” value is, setting by setting: under setting [1], 55.6 nM; under setting [2], 114 nM.
The corresponding values for “GGAUAGGACAGAGGAUAUACGUGCUAGAGAUACUAGCAAAAUUUCCUCACAUGAGGAUCACCCAUGUAGAAGGCUGUCCUAUAG” are 16.7 nM and 432 nM.
The corresponding values for “UUAAAUCAUGUAGGAUAUGCAUGGCGAAGCUACGCAGAAGGACAUGAGGAUCACCCAUGUUCGAGCUACCGAGUUCGGUGGCAA” are 21.9 nM and 122 nM.
As for “GACUUGGCUACAUGAGGAUCACCCAUGUUUGACUGGAUCGAUUAGGAUAUAGUGAUUUGCAACAAUUAGAAGGGAUGUUUACGG”, the “apparent Kd” value came out at 23 nM under setting [3] and 28.8 nM under setting [4].
As for “UAUCGUUCCGAGGAUAUGAGGCGACUGGCGCGAUCAGAAGGCGGAACAUGAGGAUCACCCAUGUUCCUUACCUU”, the “apparent Kd” value was found to be 12.2 nM under setting [1] and 20.5 nM under setting [2].
Regarding “AGCUAGUCAGGAUAUACGCAAACGAACGAAGCAGUGAAGGGACAUGAGGAUCACCCAUGUAGAAGGGACUAGCA”, the “apparent Kd” value reads like this: under setting [1], 24.5 nM; under setting [2], 140 nM.
The corresponding values for “AAUUAUUUUUGAGGAUAUCGUGGUGAAACACCACGAGAAGGCGAGAUAAACAUGAGGAUCACCCAUGUGAGCCUGAUGCUUAUG” are 21.2 nM and 44.4 nM.
With “UUGGACGUCGUAGGAUAUGUAGGAUAUUCCUACAUGAGGAUCACCCAUGUUGACAUGGAAGAAGGACAGAAAGACGAUGUCCAU”, the “apparent Kd” value under setting [3] came out at 333 nM and the “apparent Kd” value under setting [4] amounted to 6.63 nM.
Turning to “GUGAGCUCGUGAGGAUAUACAACACUGCUUCGGCAGUGUAUUAAGAUCACAUGAGGAUCACCCAUGUAGAAGGCACGAGCUGAU”, the “apparent Kd” value under setting [1] was determined as 14.5 nM and the “apparent Kd” value under setting [2] stood at 272 nM.
Regarding “UUGGACGUCGUAGGAUAUGUGGGAUAUUCCUACAUGAGGAUCACCCAUGUUGACAUGGAAGAAGGACAGAAGGACGAUGUCCAU”, the “apparent Kd” value by setting is: under setting [3], 31.1 nM; under setting [4], 5.52 nM.
“CGAUAUUAUGCAGGAUAUCUUUCUUGAAUGAGGAGAGAAGGGCAUAGGGAGACAUAAGCCUUAUUACAUGAGGAUCACCCAUGU”: the “apparent Kd” value under setting [1] worked out at 10.9 nM and the “apparent Kd” value under setting [2] stood at 9.5 nM.
Take “GGGCAAUUAGGAUAUACAUGAGGAUCACCCAUGUGGAAGCCCGGACAGGUAAUCCACUGUAGAAGGGAUUGCGG”: the “apparent Kd” value under setting [1] turned out to be 14.8 nM and the “apparent Kd” value under setting [2] was 15 nM.
Consider “AGCGUCGGCACAGGAUAUGAGAUGCCGGCAGACAUGAGGAUCACCCAUGUAAGCGACCCAGGCAGUCAGAAGGGUGAUCGACAA”, for which the “apparent Kd” value is, setting by setting: under setting [3], 121 nM; under setting [4], 65 nM.
Turning to “CGAUAGGACAGAGGAUAUACACAUGAGGAUCACCCAUGUGAUUUCAGCGCGAAAGCGCCAAACAUGUAGAAGGCUGUCCUAUCG”, the “apparent Kd” value runs as follows: under setting [1], 25.9 nM; under setting [2], 10.6 nM.
“AGCUACGUUUCGUAGCAGCUAGGUGAGGAUAUCCUUAACAUGAGGAUCACCCAUGUUUAGCCAUGGGAGAAGGCGCCUAGAAAG”: the “apparent Kd” value reads like this: under setting [3], 259 nM; under setting [4], 21.5 nM.
With “AAAAGACAUGAGGAUCACCCAUGUCAAGACAUGGGAGGAUAUGCAUGGAAAACAUGCUGUGCAGAAGGCUCAUGUC”, the “apparent Kd” value is 32.6 nM under setting [3] and 22.4 nM under setting [4].
Consider “UCAUUUCAGAAAGGAUAUUAAUUCAUGACGAUACAUGAGGAUCACCCAUGUUAAGAAGGUUCUAAUACAAAUAAUGCAUUGUUC”, for which the “apparent Kd” value amounted to 13.2 nM under setting [1] and 10.5 nM under setting [2].
